Screening results from PubChem.
HTRA1 inhibitor = HTRA1 (human) protease inhibition | recombinant HTRA1, FP-rhodamine activity-based probe, fluorescence polarization | inhibition, % at 5.96 µM | actives 0.5% (n = 340,000); in the data active = inhibition above about 36%
mABHD4 FP = inhibitors of mouse ABHD4; Q8VD66; purified mABHD4, FP-Rh probe fluorescence polarization; inhibition, % at 8.92 µM; actives 0.54% (n = 370,000); AID 720543;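 active = inhibition exceeding the mean over every tested compound plus 3 SD, cut at about 30% in these data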
Target sequence (Q8VD66 whole entry, looked up): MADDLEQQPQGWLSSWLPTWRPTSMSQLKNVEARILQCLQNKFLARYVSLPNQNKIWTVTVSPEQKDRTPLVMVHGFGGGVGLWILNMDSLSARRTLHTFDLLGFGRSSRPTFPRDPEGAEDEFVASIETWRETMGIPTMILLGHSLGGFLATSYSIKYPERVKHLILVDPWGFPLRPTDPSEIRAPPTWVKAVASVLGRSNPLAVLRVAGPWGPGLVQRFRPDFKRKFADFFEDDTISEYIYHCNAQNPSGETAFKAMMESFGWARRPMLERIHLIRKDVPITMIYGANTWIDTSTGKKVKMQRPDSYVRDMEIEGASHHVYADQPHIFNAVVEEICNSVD
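Assay system: mouse ABHD4 enzyme, wild type / Also added: fluorescent activity-based probe FP-Rh / Doses: single nominal dose of 8.92 µM, 0.89% DMSO final / Timing: 45 min compound pre-incubation plus 60 min probe step, 25 °C / Signal: FP readout, ex 525 nm / em 598 nm / Control set: S159A mutant/DMSO as 100%, compound-well median as 0%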
PRMT1 inh = inhibitors of human PRMT1 | Q99873 | recombinant PRMT1, activity-based probe fluorescence polarization | inhibition, % at 2.79 µM | actives 1.3% (n = 370,000) | AID 652257;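 active = inhibition above about 21% made by adding two undisclosed values, limit read from the data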
Target sequence (Q99873 whole entry, looked up): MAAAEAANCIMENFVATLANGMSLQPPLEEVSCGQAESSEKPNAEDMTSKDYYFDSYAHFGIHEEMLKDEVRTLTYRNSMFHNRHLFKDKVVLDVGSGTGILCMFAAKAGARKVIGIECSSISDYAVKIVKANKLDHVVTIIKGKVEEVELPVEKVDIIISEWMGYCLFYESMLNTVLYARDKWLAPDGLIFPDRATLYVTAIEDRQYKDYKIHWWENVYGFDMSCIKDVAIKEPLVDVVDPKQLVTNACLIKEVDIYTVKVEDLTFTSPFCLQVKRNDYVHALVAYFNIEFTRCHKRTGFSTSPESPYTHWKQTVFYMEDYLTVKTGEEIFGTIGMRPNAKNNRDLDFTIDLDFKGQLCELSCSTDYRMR
TCR-CD3 inh = human TCR-CD3 binding inhibition; TAMRA-labeled TCR probe fluorescence, biochemical; inhibition, % at 9.4 µM; actives 0.37% (n = 360,000); in the data active = inhibition above about 19%;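 also: recombinant mutant TCR 2C K166C tagged with TAMRA read by polarization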
SIAE primary = inhibitors of human sialic acid acetylesterase SIAE; Q9HAT2; SIAE FP-Rh probe binding, fluorescence polarization; inhibition, % at 9.66 µM; actives 0.69% (n = 370,000);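 active = inhibition above a cutoff: mean of compounds within the control limits plus 3 SD of those, cut at about 17% in these data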
SIAE confirm = confirmation of human SIAE inhibitors; shares compounds with SIAE primary; SIAE FP-Rh activity-based probe, fluorescence polarization; inhibition, % at 9.66 µM; actives 13% (n = 2,300); AID 1117263;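 active = mean inhibition of the replicates above the hit cutoff set in the primary screen, cut at about 17% in these data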;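 also: inhibitors lower polarization as more probe stays unbound to SIAE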
Each line names hits and unclear results; the compound was inactive in the other large screens (follow-up assays come after a bar, where shown). Hits are enriched below; roughly 2.5% of the tested compounds scored in any of these assays.

Clc1ccc2c(N/N=C/c3ccc(Br)cc3)ccnc2c1	SIAE primary 19 | SIAE confirm inactive
NC(=S)N/N=C/c1ccc(-c2cccc([N+](=O)[O-])c2)o1	none
COCCCn1c(SCc2nnc(-c3ccccc3)o2)nc2sc3c(c2c1=O)CCC3	none
CSc1nnc([C@@H](NC(=O)OC(C)(C)C)C(C)C)o1	SIAE primary 18 | SIAE confirm inactive
NC(=S)N/N=C/c1ccc(-c2ccccc2)o1	none
O=C(NCc1ccco1)c1noc2c1CCCC2	none
COc1ccccc1NC(=O)c1ccc(-n2ccnc2)c([N+](=O)[O-])c1	SIAE primary 24 | SIAE confirm inactive
COc1ccccc1OCC(=O)Nc1ccc(C(N)=O)cc1	SIAE primary 18.1 | SIAE confirm inactive
Cn1c(Cc2cccs2)nnc1SCC(=O)Nc1ccc2c(c1)OCCO2	none (no result: HTRA1 inhibitor, TCR-CD3 inh)
Cc1ccc(C(=O)NCCCNC(=O)c2ccco2)cc1	none
CC1CCc2onc(C(=O)NCc3ccco3)c2C1 (centres undefined)	SIAE primary 21 | SIAE confirm inactive
Cc1ccc(C(=O)N/C(=C/c2ccc(Cl)cc2)C(=O)NCC2CCCO2)cc1 (centres undefined)	SIAE primary 29 | SIAE confirm inactive
CCC(=O)Nc1sc(Cc2ccccc2)c(C)c1C(N)=O	none
CC1(C)CC(=O)C=C(Nc2ccccc2O)C1	none
CCOC(=O)c1sc(Nc2nc3ccc(OC)cc3s2)cc1C	SIAE primary 34 | SIAE confirm inactive
COc1cc(OC)c(OC)cc1/C=N/NC(=O)C[n+]1ccccc1	SIAE primary 49 | SIAE confirm inactive
Cc1ccc(/C=C/c2nc3ccccc3[nH]2)o1	SIAE primary 24.4 | SIAE confirm inactive
Cc1ccc(NC(=O)COC(=O)CCc2ccccc2)c(Cl)c1	SIAE primary 22 | SIAE confirm inactive
COc1ccc(OC(=O)Nc2ccccc2)cc1	SIAE primary 19 | SIAE confirm inactive
O=C(CCCCCN1C(=O)C2C3C=CC(C3)C2C1=O)N1CCN(c2ncccn2)CC1 (centres undefined)	none (no result: HTRA1 inhibitor, TCR-CD3 inh)
O=Nc1c(O)[nH]c2ccc(Cl)c(Cl)c12	SIAE primary 63 | SIAE confirm 42
CC1=C(C(=O)Nc2ccc(C)cc2)C(c2ccco2)NC(=O)N1 (centres undefined)	SIAE primary 23.3 | SIAE confirm inactive
COc1ccccc1CNc1nc(NC(C)C)nc2cc(-c3ccccc3)sc12	SIAE primary 22 (no result: HTRA1 inhibitor) | SIAE confirm 28
CSc1nnc2c(n1)C[C@H](c1ccccc1)[C@@H](C)[C@@H](C(=O)N1CCCC1)C2	none (no result: HTRA1 inhibitor, TCR-CD3 inh)
Nc1[nH]c(C(=O)c2ccccc2)c(-c2ccc(F)cc2)c1C(=O)NCCc1c[nH]c2ccccc12	none (no result: HTRA1 inhibitor)
O=C(OCCN1CCN(C2CN(Cc3cn(Cc4ccccc4Cl)nn3)S(=O)(=O)C2)CC1)c1cc2ccccc2o1 (centres undefined)	none (no result: HTRA1 inhibitor, TCR-CD3 inh)
CCCc1cc(=O)oc2c(CN3CCCC3)c(O)c(Cl)cc12	SIAE primary 19.9 | SIAE confirm inactive
Cc1ccc2c(c1)c1c3n2CCN(C(=O)C2CC2)C3CCC1 (centres undefined)	none
NC(=S)Nc1ccc(F)cc1F	SIAE primary 22 | SIAE confirm inactive
CC(C)(C)c1ccc(/C=C/C(=O)c2ccc(NC3=NCCCS3)cc2)cc1	SIAE primary 20.8 | SIAE confirm inactive
CC(OC(=O)/C=C/c1cccc(Cl)c1)C(=O)NC1CCCCC1C (centres undefined)	SIAE primary 17 | SIAE confirm inactive
CC(=O)Nc1ccc(S(=O)(=O)N2CCCC3CCCCC32)cc1 (centres undefined)	SIAE primary 22 | SIAE confirm inactive
Cc1sc(NC(=S)NC(=O)c2ccccc2)c(C#N)c1C	none
CCOc1ccc(CNc2ccc3c(c2)ncn3C(C)(C)C)cc1	SIAE primary 21.7 | SIAE confirm inactive
O=C(COC(=O)C1CCCN1C(=O)c1cccs1)c1ccccc1 (centres undefined)	SIAE primary 17 | SIAE confirm inactive
COC(=O)C[C@H]1CC[C@@H]2[C@H](COc3ccc(NC(=O)c4cccc(Cl)c4)cc3C(=O)N2C)O1	none (no result: HTRA1 inhibitor, TCR-CD3 inh)
COc1ccc(-c2csc(NC(=O)Nc3ccccc3)n2)cc1	SIAE primary 44 | SIAE confirm inactive
O=C(O)c1cccc(-n2sc3ccccc3c2=O)c1	PRMT1 inh 93, SIAE primary 18 | SIAE confirm inactive
Nn1c(SCC(=O)Nc2cccc3ccccc23)nnc1-c1cc(-c2ccc(Cl)cc2)n[nH]1	none (no result: HTRA1 inhibitor, TCR-CD3 inh)
CCn1c(/C=C/N(C(C)=O)c2ccccc2)[n+](CC)c2ccc(Cl)cc21	none
COc1ccc(OC)c(S(=O)(=O)N2CCCCC2C(=O)N2CCN(c3ccc(F)cc3)CC2)c1 (centres undefined)	none (no result: HTRA1 inhibitor, TCR-CD3 inh)
CC(C)C[C@H]1COc2cc(F)ccc2S(=O)(=O)N1C	none (no result: HTRA1 inhibitor, TCR-CD3 inh)
O=C1CCC[C@H]2C[C@H](NCc3ccc(Br)cc3)CC[C@]23CCCN13	none (no result: HTRA1 inhibitor, TCR-CD3 inh)
COc1ccc(-c2nc(C)sc2CC(=O)O)cc1	none
Cc1[nH]n(-c2ccccc2)c(=O)c1/C=N/NC(=O)c1cccc([N+](=O)[O-])c1	SIAE primary 20 | SIAE confirm inactive
COc1ccc(CNS(=O)(=O)/C=C/c2cc(C)ccc2CNC(=O)OC(C)(C)C)cc1	none (no result: HTRA1 inhibitor, TCR-CD3 inh)
O=C1CC(N(O)C2CC(=O)N(Cc3ccccc3)C2=O)C(=O)N1Cc1ccccc1 (centres undefined)	none
Cc1cccc(-c2cccc3c4c([nH]c23)[C@@H]2C[C@H](N(C)C(=O)NC3CCCCC3)[C@H]([C@H](C)O)C(=O)N2CC4)c1	none (no result: HTRA1 inhibitor, TCR-CD3 inh)
O=C(CSc1ncccn1)Nc1cccc(S(=O)(=O)N2CCOCC2)c1	none
O=C(N=Nc1c(O)[nH]c2c(Cl)cc(Cl)cc12)c1ccccc1O	SIAE primary 29.1 (no result: HTRA1 inhibitor) | SIAE confirm inactive
Cc1sc(NC(=S)Nc2ccc(F)cc2)c(C(N)=O)c1C	SIAE primary 17 | SIAE confirm inactive
O=C(c1cccc(S(=O)(=O)N2CCCCCC2)c1)N1CCN(c2ccccc2)CC1	SIAE primary 17 | SIAE confirm inactive
COc1ccc(NC(=O)Nc2ccc3c(c2)N(C)C(=O)CS3)cc1Cl	SIAE primary 26.7 | SIAE confirm inactive
